{"data": "Measurements gathered from unrelated publications", "note": "Protocols differ between the studies behind these lines."}
{"SMILES": "COc1ccc2c(c1)CN(C(=O)CCN1CCC(Cc3ccccc3)CC1)CC[S@@+]2[O-]", "system": "male human, plasma", "conditions": "intravenous, 0.15 mg/kg, healthy volunteers", "quantity": "Cmax", "value": "349 ng/mL"}
{"SMILES": "COCC(=O)N1CCC[C@H](C(=O)NCc2nc(-c3ccc(C#N)cc3)cs2)C1", "system": "Caco-2", "quantity": "efflux ratio", "value": 2.2}
{"SMILES": "O=C(COc1ccc(Cl)cc1)NC12CC(c3nnc([C@H]4C[C@@H](OC(F)(F)F)C4)o3)(C1)C2", "system": "human, plasma", "conditions": "oral, 200 mg, multiple doses, once daily, steady state, healthy volunteers", "quantity": "Cmax", "value": "16.2 µM"}
{"SMILES": "Cc1cc(-c2nccc3c2ccn3CC(=O)Nc2ccc(-c3cnccn3)cn2)ccn1", "system": "human, plasma", "conditions": "oral, 40 mg, single dose", "quantity": "Cmax", "value": "0.345 µM"}
{"SMILES": "COc1ccc(-c2c(Nc3ccccn3)[nH]c3c(C4=CCCCC4)c(-c4ccccc4)nn3c2=O)cc1", "system": "human, plasma", "conditions": "oral, 400 mg once daily, multiple doses, patients", "quantity": "Cmax", "value": "3200 ng/mL"}
{"SMILES": "CN(C)C(=O)c1cc2cnc(Nc3ccc(-c4ccc5c(=O)cc(N6CCOCC6)oc5c4)cc3)nc2n1C1CCCC1.Cl", "system": "BALB/c mouse, plasma", "conditions": "oral, 20 mg/kg", "quantity": "Tmax", "value": "54 min"}
{"SMILES": "CCOCC(=O)N1CCC[C@H](C(=O)NCc2nc(-c3ccc(C)nc3)cs2)C1", "system": "Caco-2", "quantity": "efflux ratio", "value": 3.8}
{"SMILES": "CC(C)n1c(C2CCNCC2)nc2c([N+](=O)[O-])c(Br)c(Br)cc21", "system": "human, plasma", "conditions": "oral, 75 mg, patients", "quantity": "Cmax", "value": "60.5 ng/mL"}
